Laboratory results taken from paper PMC3825860 (Journal of Ginseng Research, 2013).

Key:
[1] = oral ginseng powder, healthy men, some individual variation; cited from earlier work
[2] = format: in vivo, human
Procedure, shortened: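 10 healthy male Korean volunteers, fasted from the night before until 1 PM, took 9 g extract orally with 100 mL water at 8 AM. Heparinised blood was drawn predose and at 4–14 h hourly, 24 and 36 h, and plasma was stored at -70℃. LC-MS/MS used a digoxin internal standard, an ODS column with methanol:water gradient, and 2–100 ng/mL plasma standards. Non-compartmental analysis used trapezoidal AUC, reported as mean±SD.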

CC(C)=CCC[C@](C)(O[C@@H]1O[C@H](CO)[C@@H](O)[C@H](O)[C@H]1O)[C@H]1CC[C@]2(C)[C@@H]1[C@H](O)C[C@@H]1[C@@]3(C)CC[C@H](O)C(C)(C)[C@@H]3CC[C@]12C [Compound K, 20-O-β-Ɗ-glucopyranosyl-20(S)-protopanaxadiol]
time of detection after oral administration [1]: 8 h
plasma concentration at 36 h after taking the extract ([2]; single oral 9 g Korean Red Ginseng extract, detected in 8 subjects): 0.90 ± 0.74 ng/mL

CC(C)=CCC[C@](C)(O[C@@H]1O[C@H](CO[C@@H]2O[C@H](CO)[C@@H](O)[C@H](O)[C@H]2O)[C@@H](O)[C@H](O)[C@H]1O)[C@H]1CC[C@]2(C)[C@@H]1[C@H](O)C[C@@H]1[C@@]3(C)CC[C@H](O[C@@H]4O[C@H](CO)[C@@H](O)[C@H](O)[C@H]4O[C@@H]4O[C@H](CO)[C@@H](O)[C@H](O)[C@H]4O)C(C)(C)[C@@H]3CC[C@]12C [Ginsenoside Rb1, ginsenoside Rb1]
AUC(0-inf) ([2]; male, human, plasma, po): 0.308 ± 0.146 µg·h/mL
AUC(0-t) ([2]; male, human, plasma, po): 0.102 ± 0.051 µg·h/mL
half-life ([2]; male, human, plasma, po): 58.5 ± 14.3 h
